Experimental data published in ChEMBL document CHEMBL4000167, “Chlorotheolides A and B, Spiroketals Generated via Diels-Alder Reactions in the Endophytic Fungus Pestalotiopsis theae” (J Nat Prod, 2016).
The source made the active and inactive calls. The calls are words filed in the database; no cut-off is given here.

Legend:
HeLa [1] = experiment: Induction of autophagy in human HeLa cells assessed as effect on ratio of SQSTM1/p62 to actin at 15 uM after 2 hrs by immunoblot method relative to control; format: functional
Summary of the method: (§1)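 Lysis used Triton X-100/glycerol buffer: 50 mM Tris-HCl pH 7.4, 4 mM EDTA, 2 mM EGTA, 1 mM DTT, 1% Triton X-100, 1% SDS and protease inhibitors. Lysates were run on SDS-PAGE, blotted to PVDF and detected by HRP secondaries with ECL. p62/actin ratio calculated.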

HeLa [2] = experiment: Induction of autophagy in human HeLa cells assessed as effect on ratio of LC3-2 to actin at 1 uM after 2 hrs in presence of chloroquine by immunoblot method relative to control; format: functional
Summary of the method: (§2)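 Lysis in Tris-HCl pH 7.4 buffer with EDTA, EGTA, DTT, 1% Triton X-100, 1% SDS and protease inhibitors. SDS-PAGE, PVDF transfer, HRP secondary antibodies, ECL detection. LC3-II band expressed as a ratio to actin.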

HeLa [3] = experiment: Induction of autophagy in human HeLa cells assessed as effect on ratio of SQSTM1/p62 to actin at 20 uM after 2 hrs by immunoblot method relative to control; format: functional; summary of the method: as §1
HeLa [4] = experiment: Induction of autophagy in human HeLa cells assessed as effect on ratio of LC3-2 to actin at 20 uM after 2 hrs in presence of chloroquine by immunoblot method relative to control; format: functional; summary of the method: as §2
HeLa [5] = experiment: Induction of autophagy in human HeLa cells assessed as effect on ratio of SQSTM1/p62 to actin at 1 uM after 2 hrs by immunoblot method relative to control; format: functional; summary of the method: as §1
HeLa [6] = experiment: Induction of autophagy in human HeLa cells assessed as effect on ratio of LC3-2 to actin at 10 uM after 2 hrs by immunoblot method relative to control; format: functional; summary of the method: as §2
HeLa [7] = experiment: Induction of autophagy in human HeLa cells assessed as accumulation of membrane vacuoles at 10 uM at 2 hrs by transmission electron microscopic method; format: functional, cell-based
Summary of the method: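 HeLa cells treated with 10 μM for 2 h, then washed in PBS, trypsinized and pelleted. Pellets fixed in 4% paraformaldehyde at 4 °C overnight and postfixed in 1% OsO4 in cacodylate buffer for 1 h at RT. They were then dehydrated in ethanol, rinsed in propylene oxide and embedded in Spurr resin. Thin sections examined by TEM.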

HeLa [8] = experiment: Induction of autophagy in human HeLa cells assessed as effect on ratio of SQSTM1/p62 to actin at 1 uM after 2 hrs in presence of chloroquine by immunoblot method relative to control; format: functional; summary of the method: as §1
HeLa [9] = experiment: Induction of autophagy in human HeLa cells assessed as effect on ratio of LC3-2 to actin at 1 uM after 2 hrs by immunoblot method relative to control; format: functional; summary of the method: as §2
HeLa [10] = experiment: Induction of autophagy in human HeLa cells assessed as effect on ratio of SQSTM1/p62 to actin at 10 uM after 2 hrs by immunoblot method relative to control; format: functional; summary of the method: as §1
HeLa [11] = experiment: Induction of autophagy in human HeLa cells assessed as effect on ratio of SQSTM1/p62 to actin at 20 uM after 2 hrs in presence of chloroquine by immunoblot method relative to control; format: functional; summary of the method: as §1
HeLa [12] = experiment: Induction of autophagy in human HeLa cells assessed as effect on ratio of LC3-2 to actin at 20 uM after 2 hrs by immunoblot method relative to control; format: functional; summary of the method: as §2
HeLa [13] = experiment: Induction of autophagy in human HeLa cells assessed as increase in punctate LC3 accumulation at 10 uM after 2 hrs by immunofluorescence method; format: functional, cell-based
Summary of the method: (§3)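 They were fixed in 4% paraformaldehyde and permeabilized in Ca/Mg-free PBS with 0.1% Triton X-100 and 0.5% BSA. Staining used anti-LC3 and Alexa Fluor secondaries, with DAPI mounting. LC3 puncta were counted by fluorescence microscopy.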

HeLa [14] = experiment: Induction of autophagy in human HeLa cells assessed as effect on ratio of LC3-2 to actin at 10 uM after 2 hrs in presence of chloroquine by immunoblot method relative to control; format: functional; summary of the method: as §2
HeLa [15] = experiment: Induction of autophagy in human HeLa cells assessed as increase in punctate LC3 accumulation at 10 uM after 2 hrs in presence of chloroquine by immunofluorescence method; format: functional, cell-based; summary of the method: as §3
HeLa [16] = experiment: Induction of autophagy in human HeLa cells assessed as effect on ratio of SQSTM1/p62 to actin at 10 uM after 2 hrs in presence of chloroquine by immunoblot method relative to control; format: functional; summary of the method: as §1
MCF7 = experiment: Antiproliferative activity against human MCF7 cells at 20 ug/ml after 48 hrs by MTS assay; format: functional, cell-based
Summary of the method: (§4)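 Cells seeded at (2−5) × 10^3 per well in 96-well plates and allowed to attach overnight. Medium was then replaced with medium containing test compound by serial dilution from 100 mM DMSO stocks, or 0.1% DMSO, with cisplatin as positive control. Incubation was 48 h at 37 °C in 5% CO2, then MTS was added for 90 min at 37 °C. Absorbance read at 490 nm; triplicate.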

HeLa [17] = experiment: Antiproliferative activity against human HeLa cells at 20 ug/ml after 48 hrs by MTS assay; format: functional, cell-based; summary of the method: as §4

CCN(CC)CCCC(C)Nc1ccnc2cc(Cl)ccc12 (stereo not given) [CHLOROQUINE]
fold change (FC) (HeLa [1]): 1.8

CCCCCCCC1=COC(=O)[C@]12C[C@]1(C(=O)OC)C=C(OC)[C@@]2(Cl)C(=O)[C@]12OC(=O)c1c(O)cc(C)cc1O2
fold change (FC) (HeLa [2]): 10.98 | fold change (FC) (HeLa [3]): 2.84 | fold change (FC) (HeLa [4]): 10.86 | fold change (FC) (HeLa [5]): 2.76 | fold change (FC) (HeLa [6]): 0.79 | Activity (HeLa [7]): Active | fold change (FC) (HeLa [8]): 2.84 | fold change (FC) (HeLa [9]): 1.03 | fold change (FC) (HeLa [10]): 3.61 | fold change (FC) (HeLa [11]): 1.94 | fold change (FC) (HeLa [12]): 2.9 | Activity (HeLa [13]): Active | fold change (FC) (HeLa [14]): 12.53 | Activity (HeLa [15]): Active | fold change (FC) (HeLa [16]): 2.19

COC(=O)C1=CC(OC)=C(Cl)C(=O)C12OC(=O)c1c(O)cc(C)cc1O2 (stereo not given)
inhibition (MCF7): inactive | inhibition (HeLa [17]): inactive

C=C(C(=O)O)[C@@H](CCCCCCCC)C(=O)O
inhibition (MCF7): inactive | inhibition (HeLa [17]): inactive
